pIC50: −log10 of the molar value. Values after ≈ are worked out from the molar mass of the structure shown.
Legend:
Staphylococcus aureus [1] = assay: Antibacterial activity against Staphylococcus aureus; type: functional
Staphylococcus aureus [2] = assay: Antibacterial activity against methicillin-resistant Staphylococcus aureus SAU1009; type: functional
Summary of the method: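 MIC against MRSA strain SAU1009.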

Staphylococcus aureus [3] = assay: Antibacterial activity against Staphylococcus aureus in po dosed mouse septicemia model; type: functional
[4] = biological target: T1, Amine oxidase [flavin-containing] A (Homo sapiens, UniProt P21397); assay: Inhibition of human recombinant MAO-A expressed in yeast after 1 hr by luciferin-based luminescence assay
T1 sequence (P21397 whole entry): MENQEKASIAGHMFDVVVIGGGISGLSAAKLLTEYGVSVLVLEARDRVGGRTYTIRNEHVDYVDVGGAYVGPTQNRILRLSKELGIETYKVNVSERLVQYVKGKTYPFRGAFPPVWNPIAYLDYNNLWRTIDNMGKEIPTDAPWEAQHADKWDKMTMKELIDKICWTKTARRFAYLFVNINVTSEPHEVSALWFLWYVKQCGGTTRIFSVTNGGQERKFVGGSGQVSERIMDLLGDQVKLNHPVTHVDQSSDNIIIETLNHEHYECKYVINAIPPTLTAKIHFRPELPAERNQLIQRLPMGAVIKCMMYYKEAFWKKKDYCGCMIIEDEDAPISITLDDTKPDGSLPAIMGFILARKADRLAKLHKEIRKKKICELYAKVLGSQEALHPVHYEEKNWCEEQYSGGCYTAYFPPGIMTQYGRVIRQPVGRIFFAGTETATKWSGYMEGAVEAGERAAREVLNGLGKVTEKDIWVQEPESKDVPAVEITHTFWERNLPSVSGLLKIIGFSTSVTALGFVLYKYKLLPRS

Staphylococcus aureus [5] = assay: Antibacterial activity against Staphylococcus aureus UC9213; type: functional

SMILES	MIC (Staphylococcus aureus [2]) [µg/mL]	ED50 (Staphylococcus aureus [3]) [mg/kg]	other results
CC(=O)NC[C@H]1CN(c2ccc(C(C)=O)cc2F)C(=O)O1			MIC (Staphylococcus aureus [1]): 32 µg/mL (≈ 109 µM)
O=C1O[C@@H](CO)CN1c1ccc(-c2ccc(N3CCOC3=O)nc2)c(F)c1	0.125 (≈ 0.335 µM)		
CC(=O)NC[C@H]1CN(c2ccc(N3C=CC(=O)CC3)c(F)c2)C(=O)O1		10	pIC50 [4]: 4.96; MIC (Staphylococcus aureus [5]): 0.5 µg/mL (≈ 1.44 µM)
N#Cc1ccc(-c2ccc(N3C[C@H](CO)OC3=O)cc2F)cn1	0.25 (≈ 0.798 µM)		
N#Cc1ccc(-c2ccc(N3C[C@H](CO)OC3=O)c(F)c2F)cn1	1 (≈ 3.02 µM)		
O=C1OCCN1c1ccc(-c2ccc(N3C[C@H](CO)OC3=O)c(F)c2F)cn1	0.5 (≈ 1.28 µM)		
Cn1nnc(-c2ccc(-c3ccc(N4C[C@H](CO)OC4=O)c(F)c3F)cn2)n1	1 (≈ 2.58 µM)		
CC(=O)NC[C@H]1CN(c2ccc(N3C=CC(=O)CC3)c(F)c2F)C(=O)O1	1 (≈ 2.74 µM)	15.9	pIC50 [4]: < 3.56
CC(=O)NC[C@H]1CN(c2cc(F)c(N3C=CC(=O)CC3)c(F)c2F)C(=O)O1	2 (≈ 5.22 µM)	> 20	

Source: ChEMBL document CHEMBL3286113, “New potent antibacterial oxazolidinone (MRX-I) with an improved class safety profile” (J Med Chem, 2014)
